In ChEMBL document CHEMBL4813970, “Design, synthesis and evaluation of novel dimethylamino chalcone-O-alkylamines derivatives as potential multifunctional agents against Alzheimer's disease” (Eur J Med Chem, 2021):
Activity calls are given as the source filed them. No cut-off for these calls is given here.

What was measured:
PC-12 = assay: Neuroprotective activity against H2O2-induced cytotoxicity in rat PC12 cells assessed as increase in cell viability at 10 uM by MTT assay; assay type: functional
In short: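 PC12 cells exposed to 100 μM H2O2, with or without compound. Viability read by MTT reduction relative to control. Trolox 100 μM is the reference.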

[1] = Metal chelating activity assessed as compound-Al3+ complex formation by measuring maximum absorption wavelength shifted from 444 nm to 468 nm by UV-Visible spectrophotometry
In short: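 UV-vis spectra recorded from 200 to 600 nm on a multimode reader. Metals tested as CuCl2, FeSO4, ZnCl2 and AlCl3.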

[2] = target: T1, Amine oxidase [flavin-containing] A (Homo sapiens, UniProt P21397); assay: Inhibition of human recombinant MAO-A by multimode plate reader assay
T1 sequence (P21397 whole entry): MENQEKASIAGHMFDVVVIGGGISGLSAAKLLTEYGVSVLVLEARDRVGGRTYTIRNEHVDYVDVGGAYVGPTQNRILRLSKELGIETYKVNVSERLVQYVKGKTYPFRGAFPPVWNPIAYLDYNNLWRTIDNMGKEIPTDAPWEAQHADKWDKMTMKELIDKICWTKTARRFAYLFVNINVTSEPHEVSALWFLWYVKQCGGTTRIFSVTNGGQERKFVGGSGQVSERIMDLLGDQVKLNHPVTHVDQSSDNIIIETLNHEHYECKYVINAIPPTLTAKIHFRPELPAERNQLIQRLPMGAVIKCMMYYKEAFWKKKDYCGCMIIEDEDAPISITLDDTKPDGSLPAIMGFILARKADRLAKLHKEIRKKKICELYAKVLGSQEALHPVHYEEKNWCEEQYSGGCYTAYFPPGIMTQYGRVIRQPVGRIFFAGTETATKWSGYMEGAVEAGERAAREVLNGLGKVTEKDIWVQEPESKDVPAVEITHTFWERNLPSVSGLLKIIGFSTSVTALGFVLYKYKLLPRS

Mus musculus = assay: Antialzheimer activity in scopolamine-induced po dosed KM mouse model of memory impairment assessed as increase in latency time treated for 7 days followed by training trial at 1 hr post dose and subsequent scopolamine challenge at 30 mins post training trial and measured post last dose by step-down passive avoidance test; assay type: functional, organism-based; settings: dose 2.3-20.4 mg/kg, time 7.0 day
In short: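 Mice orally dosed at 2.3, 6.8 and 20.4 mg/kg, with donepezil 5.0 mg/kg p.o. as positive control, 1 h before training trial. Scopolamine 3 mg/kg i.p. given 30 min later. Training trial uses a 0.5 mA, 2 s foot shock on stepping down from the block. Step-down latency is measured as the test trial 24 h after training. n = 10 per group.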

Acetylcholinesterase = target: T2, Acetylcholinesterase (Rattus norvegicus, UniProt P37136); assay: Inhibition of rat cortex homogenate acetylcholinesterase by Ellman's method
T2 sequence (P37136 whole entry): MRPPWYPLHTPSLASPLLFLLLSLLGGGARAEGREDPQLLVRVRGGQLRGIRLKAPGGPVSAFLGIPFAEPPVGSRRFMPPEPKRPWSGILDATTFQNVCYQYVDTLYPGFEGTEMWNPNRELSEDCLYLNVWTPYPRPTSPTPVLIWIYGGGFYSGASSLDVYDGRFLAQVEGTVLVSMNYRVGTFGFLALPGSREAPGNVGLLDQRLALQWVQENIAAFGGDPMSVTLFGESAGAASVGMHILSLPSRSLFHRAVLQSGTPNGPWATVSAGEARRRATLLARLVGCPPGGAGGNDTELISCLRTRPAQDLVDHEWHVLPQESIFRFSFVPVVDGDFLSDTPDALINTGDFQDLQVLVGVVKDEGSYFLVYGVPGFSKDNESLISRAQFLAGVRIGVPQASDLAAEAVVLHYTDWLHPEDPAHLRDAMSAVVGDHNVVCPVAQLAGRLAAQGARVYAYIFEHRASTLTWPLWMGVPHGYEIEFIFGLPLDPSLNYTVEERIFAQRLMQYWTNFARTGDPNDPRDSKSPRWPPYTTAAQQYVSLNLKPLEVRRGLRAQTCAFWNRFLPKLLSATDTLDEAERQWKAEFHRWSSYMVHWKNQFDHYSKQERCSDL

With `CCN(CCCCOc1ccc(C(=O)/C=C/c2ccc(N(C)C)cc2)c(O)c1)Cc1ccccc1N(C)C` the Activity (PC-12) was 88.1%, the Activity [1] was “Active” and the IC50 [2] was 18.4 µM. For the same compound, the Activity (Mus musculus) was “Dose-Dependent Effect” and the IC50 (Acetylcholinesterase) was 0.13 µM.
